Here are results for 13 molecules from ChEMBL document CHEMBL1131877, “Structure-activity relationship of short-chain sphingoid bases as inhibitors of sphingosine kinase” (Bioorg Med Chem Lett, 1999).

A word on the inhibition: it is the change of the read-out against control, counted positive when it falls. A low value points to a response near the control.

The structures appear in SMILES notation.

In the assay the test system is HEK293. As to the kind of experiment: Inhibitory activity against sphingosine kinase expressed in HEK293 cells at 10 uM. Particulars: Homo sapiens. It counts as cell-based. In outline:
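Sphingosine kinase from cytosolic fractions of HEK 293 cells transfected to overexpress the enzyme (0.125 μg). Substrate D-erythro-sphingosine 10 μM in Triton X-100 (0.25% final), with [³²P]ATP (10 μCi, 1 mM) and MgCl₂ 10 mM. Analogues tested at 10 μM. After 10 min at 37 °C, sphingosine-1-phosphate formation measured. Activity given as % of vehicle-only control; means ± S.D.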
In turn, `CCCCCCCC(F)/C=C/[C@@H](N)CO` (stereo partly drawn) returned an inhibition of 80%.
The molecule `CCCCCCCCC[C@H](O)[C@@H](N)CO` yielded an inhibition of 50%.
Turning to `CCCCCCC/C=C/[C@H](F)[C@@H](N)CO`, the inhibition came to 82%.
Consider `N[C@@H](CO)[C@@H](O)CCc1ccccc1`, for which the inhibition was determined as 72%.
`N[C@@H](CO)[C@@H](O)/C=C/c1ccccc1` displayed an inhibition of 79%.
To `N[C@@H](CO)[C@H](O)/C=C/c1ccccc1` belongs 77%; to `N[C@@H](CO)[C@H](O)CCc1ccccc1`, 59%; to `CCCCCCCCCCCCC/C=C/[C@@H](O)[C@H](CO)N(C)C`, 47%.
`CCCCCCCCC[C@H](F)[C@@H](N)CO` showed an inhibition of 68%.
In turn, `CCCCCCC/C=C/[C@H](O)[C@@H](N)CO` came in with an inhibition of 70%.
As for `CCCCCCC/C=C/[C@@H](O)[C@@H](N)CO`, the figure is 69%; as for `N[C@@H](CO)[C@@H](F)CCc1ccccc1`, 62%.
For `CCCCCCCCC[C@@H](O)[C@@H](N)CO`, the inhibition stood at 48%.
